Data on 37 sequences can be found in the array DNA melting data of Ke et al. (doi:10.1101/2024.01.08.574731).

Data set [1] in a line: folding enthalpy; higher = less favourable; fluorescence melt of hairpins on a sequencing array, two-state fit. As to conditions: sodium 0.088 M. Put shortly:
(§1)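 To match UV melts, fitted temperatures were raised by 9.35 °C. These fits were bootstrapped two-state models that gave melting temperature and folding enthalpy, combined by inverse variance over four replicates. The input was normalised Cy3 fluorescence of library hairpins with annealed Cy3 and quencher oligos on a sequenced MiSeq flow cell, imaged in 50 mM Na-HEPES pH 8.0, 25 mM NaCl in 2.5 °C steps up to 60 °C.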

Data set [2] in a line: melting temperature; fluorescence melt of hairpins on a sequencing array, two-state fit, raised by 9.35 °C to match UV melts. Conditions: sodium 0.088 M. A digest of the protocol: as §1

With GACTTAGGAAACCAAGTC (((((.(....).))))), the folding enthalpy in data set [1] is -30.6 kcal/mol. For the same sequence, in data set [2], the Tm stood at 36 °C.

In the case of GACTTAGGAAACTAAGCC (.(((((....))))).), in data set [1], the folding enthalpy is -21.9 kcal/mol. The Tm in data set [2] was 34.2 °C.

Take GACTTCCGAAAGGATGTC (((.(((....))).))): in data set [1], the folding enthalpy is -40.7 kcal/mol. In data set [2], the Tm is 52.8 °C.

Regarding GACTTCGGAAACAAAGTC (((((.(....).))))), the folding enthalpy in data set [1] is -25.6 kcal/mol. For the same sequence, the Tm in data set [2] was 34 °C.

GACTTCGGAAACGGAGTC ((((.((....)).)))): the folding enthalpy in data set [1] is -39 kcal/mol. For the same sequence, the Tm in data set [2] came to 49.4 °C.

For the sequence GACTTGAAAAAGTC (((((....))))), the folding enthalpy in data set [1] is -26.7 kcal/mol. Also, the Tm in data set [2] was 44.5 °C.

Regarding GACTTGCGAAAGCAGGTC (((.(((....))).))), the folding enthalpy in data set [1] is -34.6 kcal/mol. In data set [2], the Tm came out at 60 °C.

Consider GACTTGGAAACAAGTC ((((((....)))))), for which the folding enthalpy in data set [1] is -38.5 kcal/mol. Moreover, in data set [2], the Tm came to 54.2 °C.

For the sequence GACTTGGGAAACTGAGTC ((((..(....)..)))), the folding enthalpy in data set [1] is -32 kcal/mol. The Tm in data set [2] turned out to be 33.5 °C.

GACTTTACGAAAGTAGTC (((..(((....)))))): the folding enthalpy in data set [1] is -12.9 kcal/mol. In data set [2], the Tm was 33.3 °C.

For GACTTTCCGAAAGGAGTC (((..(((....)))))), the folding enthalpy in data set [1] was -13 kcal/mol. Further, the Tm in data set [2] amounted to 29.6 °C.

As to GACTTTGAAAAAAGTC ((((((....)))))), in data set [1], the folding enthalpy was -40.6 kcal/mol. In addition, in data set [2], the Tm was 48.6 °C.

Consider GACTTTGGAAACAAAGCC (.(((((....))))).), for which the folding enthalpy in data set [1] is -22.4 kcal/mol. Moreover, the Tm in data set [2] stood at 39 °C.

With GAGAAAACGAAAGTTCTC (((..(((....)))))), the folding enthalpy in data set [1] was -19.4 kcal/mol. Further, the Tm in data set [2] stood at 30.8 °C.

With GAGAAACCGAAAGGTCTC (((..(((....)))))), the folding enthalpy in data set [1] is -16.8 kcal/mol. In addition, in data set [2], the Tm worked out at 34.1 °C.

GAGAAACGAAAGTTGCTC (((.(((....))).))): in data set [1], the folding enthalpy was -28 kcal/mol. Besides, the Tm in data set [2] is 48.8 °C.

For the sequence GAGAACCCGAAAGGGCTC (((..(((....)))))), the folding enthalpy in data set [1] is -13.9 kcal/mol. Further, the Tm in data set [2] is 34.9 °C.

In the case of GAGAACCGAAAGGTCTC (((.(((....)))))), the folding enthalpy in data set [1] was -20.6 kcal/mol. The Tm in data set [2] was 48.1 °C.

As to GAGAACCGAAAGGTGCTC (((.(((....))).))), the folding enthalpy in data set [1] was -34.3 kcal/mol. The Tm in data set [2] is 56.5 °C.

With GAGAACGAAAGTTACTC ((((((....))).))), the folding enthalpy in data set [1] was -12.4 kcal/mol. The Tm in data set [2] stood at 31.1 °C.

In the case of GAGAACGAAAGTTATCTC ((((((....)))..))), the folding enthalpy in data set [1] is -26 kcal/mol. In addition, the Tm in data set [2] came out at 43 °C.

GAGAACGAAAGTTCCCTC ((((((....)))..))): the folding enthalpy in data set [1] is -14 kcal/mol. In addition, in data set [2], the Tm was 38.9 °C.

Regarding GAGAACGAAAGTTCCTC ((((((....))).))), the folding enthalpy in data set [1] was -14.2 kcal/mol. The Tm in data set [2] was 42.7 °C.

Take GAGAAGAAATTCTC (((((....))))): the folding enthalpy in data set [1] was -9.49 kcal/mol. Further, the Tm in data set [2] was determined as 28.9 °C.

As for GAGAAGCGAAAGCTACTC (((.(((....))).))), in data set [1], the folding enthalpy was -28.8 kcal/mol. In data set [2], the Tm was 49.9 °C.

As to GAGAATCCGAAAGGACTC (((..(((....)))))), the folding enthalpy in data set [1] was -16 kcal/mol. The Tm in data set [2] amounted to 27.7 °C.

Regarding GAGACACGAAAGTGACTC (((.(((....))).))), the folding enthalpy in data set [1] was -36 kcal/mol. Moreover, the Tm in data set [2] worked out at 55.6 °C.

With GAGACAGAAATGTCTC ((((((....)))))), the folding enthalpy in data set [1] was -34.4 kcal/mol. Moreover, in data set [2], the Tm came out at 52.5 °C.

For GAGACCCGAAAGGGCCTC (((.(((....))).))), in data set [1], the folding enthalpy is -28.8 kcal/mol. The Tm in data set [2] stood at 58.5 °C.

Consider GAGACCGAAAGGTAGCTC ((((((....)))..))), for which, in data set [1], the folding enthalpy was -18.5 kcal/mol. In addition, the Tm in data set [2] was found to be 39.6 °C.

GAGACCGAAAGGTCGCTC ((((((....)))..))): the folding enthalpy in data set [1] was -14.3 kcal/mol. In addition, the Tm in data set [2] is 69.1 °C.

For the sequence GAGACCGAAAGGTTACTC ((((((....)))..))), in data set [1], the folding enthalpy was -12.8 kcal/mol. Besides, the Tm in data set [2] was determined as 34.8 °C.

Regarding GAGACGCGAAAGCGCTC (((.(((....)))))), in data set [1], the folding enthalpy is -14.3 kcal/mol. Also, in data set [2], the Tm came out at 50 °C.

Turning to GAGACGGGAAACCGTCTC (((((((....))))))), the folding enthalpy in data set [1] was -28 kcal/mol. For the same sequence, the Tm in data set [2] was determined as 69 °C.

Regarding GAGACTCCGAAAGGACTC (((..(((....)))))), the folding enthalpy in data set [1] was -12.8 kcal/mol. Further, the Tm in data set [2] turned out to be 25.6 °C.

GAGACTGGAAACAGCCTC (((.(((....))).))): the folding enthalpy in data set [1] is -23.8 kcal/mol. In data set [2], the Tm turned out to be 43.3 °C.

In the case of GAGACTGGAAACAGTCTC (((((((....))))))), in data set [1], the folding enthalpy is -40.3 kcal/mol. Moreover, the Tm in data set [2] was determined as 64.8 °C.
